Source: PubChem
NR2E3 ag-1: NR2E3 agonists in two-hybrid cells, primary screen, cell-based, luminescence, CHO-S, Gal4-NCOR/VP16-NR2E3; Photoreceptor-specific nuclear receptor (Homo sapiens), Q9Y5X4; actives 0.35% (n = 360,000); luciferase; inhibition of corepressor binding, % at 3.98 µM; AID 602229, 2012;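 active means inhibition above the mean of all tested compounds plus 3 SD, cut at about 70% in these data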;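 further: 0% = DMSO with NR2E3 transfected cells and 100% = cells lacking NR2E3 construct; higher means lower luciferase signal from less NR2E3 corepressor binding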
Target sequence (Q9Y5X4 whole entry, looked up, the tested form may be a part): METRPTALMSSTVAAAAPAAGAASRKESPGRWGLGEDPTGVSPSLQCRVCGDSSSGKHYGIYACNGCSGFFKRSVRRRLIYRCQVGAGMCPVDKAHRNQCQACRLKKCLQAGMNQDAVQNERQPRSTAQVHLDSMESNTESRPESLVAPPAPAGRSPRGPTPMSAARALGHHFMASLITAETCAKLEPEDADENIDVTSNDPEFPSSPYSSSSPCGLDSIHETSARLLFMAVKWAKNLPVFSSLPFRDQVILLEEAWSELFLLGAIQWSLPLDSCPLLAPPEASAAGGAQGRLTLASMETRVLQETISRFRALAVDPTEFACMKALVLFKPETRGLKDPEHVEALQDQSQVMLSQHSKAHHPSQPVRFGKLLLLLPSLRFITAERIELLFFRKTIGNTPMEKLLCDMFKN
NR2E3 ag-2: inhibitors of NR2E3-RetCOR corepressor binding, primary screen, NR2E3 agonist project, biochemical, TR-FRET, GST-NR2E3, biotin-RetCOR | actives 0.12% (n = 320,000) | 1536-well | inhibition of corepressor binding, % at 4.78 µM | Photoreceptor-specific nuclear receptor (Homo sapiens), Q9Y5X4;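 active means percent inhibition above the cutoff of mean plus 3 SD of all tested compounds, set per screening campaign, cut at about 20% in these data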;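 further: 0% = DMSO wells and 100% = biotin wells as full block of FRET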
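System: GST-tagged NR2E3 plus biotinylated RetCOR corepressor; Buffer or medium: pH 7.5 Tris-based buffer; Probe or stimulus: RetCOR corepressor, biotinylated, 7 nM; Doses: compound at 4.8 µM, single dose; Schedule: 5 h incubation at 4 °C; Technique: time-resolved FRET; Evaluation: percent inhibition of TR-FRET ratio; Replication: one well per compound, singlicate testing.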
GalR3 antag: GalR3 antagonists in HEK293 cells, primary screen, cell-based, fluorescence readout | Galanin receptor type 3 (Homo sapiens), O60755 | inhibition, % at 3 µM | actives 0.44% (n = 360,000) | HEK293 GalR3-CNG cAMP membrane potential fluorescence; galR3 body fused to GalR1 C-terminus | AID 651719, 2012;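 active means inhibition above the screen-wide average plus 3 SD, cut at about 13% in these data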;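 further: forskolin and galanin both at EC90 stimulate the cells; cAMP rise reported by CNG channel membrane potential dye signal; 0% = forskolin plus galanin with DMSO and 100% = forskolin alone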
PG9 binder: binders of HIV-1 gp120 antibody PG9, primary screen, biochemical, TR-FRET | AID 624416, 2012 | TR-FRET gp120-PG9 antibody binding | inhibition, % at 6.7 µM | actives 0.43% (n = 360,000) | HIV-1 gp120 / PG9 antibody interaction; in the data active means inhibition above about 8.5%
NR1D1 modulator: modulators of Rev-erb alpha DNA binding, primary screen, biochemical, FITC-DNA, fluorescence polarization, uHTS | AID 1259318, 2017 | actives 0.79% (n = 370,000) | Rev-erbα–FITC-DNA binding, 90 min | activity, % at 10 µM | Nuclear receptor subfamily 1 group D member 1 (Homo sapiens), P20393;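 active means activity above about 14%, limit read from the data; passing the limit was not always enough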;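 further: 0% = DMSO wells with 35 nM protein and 100% = DMSO wells with 750 nM protein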
GalR3 antag conf: GalR3 antagonist hit confirmation, cell-based, fluorescence, triplicate. AID 652245, 2013. actives 59% (n = 1,600). HEK293 GalR3 CNG cAMP biosensor, membrane potential fluorescence; galR3 fused to GalR1 carboxy tail; challenged with forskolin and galanin at EC90. shares compounds with GalR3 antag. inhibition, % at 3 µM;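 active means inhibition above the primary screen's cutoff, the mean inhibition of all screened compounds plus 3 SD, cut at about 13% in these data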;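 further: 0% = forskolin plus galanin and 100% = forskolin alone with DMSO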
CNG parental: nonspecific cAMP agonists in parental HEK-CNG cells, counter-screen for GalR3 antagonist project, cell-based, fluorescence, high throughput. HEK293-CNG parental cells, cAMP membrane potential fluorescence; normalised: DMSO wells 0%, forskolin wells 100%. shares compounds with GalR3 antag. AID 652268, 2013. activation, % at 3 µM. actives 10% (n = 1,600); in the data active means activation above about 1.3%
The depositor's hits bear a star; x = no result shown. A selection: hits, their analogues and other compounds. The true share with any hit is near 1.8%.

SMILES	NR2E3 ag-1	NR2E3 ag-2	GalR3 antag	PG9 binder	NR1D1 modulator	GalR3 antag conf	CNG parental
Cc1ccnc(Nc2nc(-c3sc(C)nc3C)cs2)c1	8	0	32*	-1	3	36*	0
COc1ccccc1CCn1cnc(-c2cccc(Cl)c2)c1CC(C)C	x	x	-7	-1	-3	x	x
COc1cc(C=O)ccc1OCc1ccncc1	3	0	-9	-1	-3	x	x
CC(C)[C@H](NC(=O)c1c(F)cccc1F)C(=O)N1CCN(c2ccc(F)cc2)CC1	-9	2	13*	-2	0	4	0
COc1ccc(-c2cc(N)n(S(=O)(=O)c3c(F)c(F)c(F)c(F)c3F)n2)cc1OC	38	0	54*	0	-3	60*	1
COc1cccc(CN(C)C(=O)CNC(=O)c2ccc(-c3ccccc3)cc2)c1OC	38	2	53*	-2	0	116*	-1
COc1ccc2nc(C)cc(SCC(=O)NNC(=O)COc3ccc(C)cc3)c2c1	-1	-22	-7	-12	1	x	x
COc1cc(C)c(Br)cc1S(=O)(=O)NCc1ccncc1	38	7	39*	0	5	58*	0
C[C@H]1[C@@H](OC(=O)NCc2cccs2)CC[C@@]23CCCN2C(=O)CCC[C@@H]13	x	x	x	x	-6	x	x
Cc1ccc(/C(N)=N/OC(=O)CCC2CCCC2)cc1	1	-2	13*	-2	-4	-2	0
CCN(CC)C1=CC(=[N+]2CCCC2)CC(C)(C)C1	-24	0	1	0	2	x	x
O=C(Nc1ccc(F)cc1)OCCCN1C(=O)CCC12CCCCC2	x	x	x	x	4	x	x
CC1(C)CC(=O)c2c(Cc3ccccc3)noc2C1	-24	3	20*	-1	8	4	1.3*
CN(CCO)C1CN(Cc2cn(Cc3ccccc3C(F)(F)F)nn2)S(=O)(=O)C1 (stereo unspecified)	x	x	x	x	-10	x	x
CCn1c(CNC(=O)c2ccccc2F)cc2ccccc21	-13	-1	-8	-1	-3	x	x
O=C(CSc1nc2[nH]ncc2c(=O)[nH]1)Nc1cccc(Cl)c1	-16	-1	4	2	0	x	x
CC(=O)c1ccc(OCCCC(=O)Nc2ccc(Cl)c(S(=O)(=O)N3CCOCC3)c2)cc1	18	x	87*	-1	0	93*	-1
Oc1ccc(-c2n[nH]c(C(F)(F)F)c2-c2ccccc2)c(O)c1	76*	1	47*	-1	3	89*	-2
O=[N+]([O-])c1cc(C=NN2CCN(Cc3ccccc3Cl)CC2)ccc1Cl	x	x	x	x	1	x	x
O=c1c(Cl)c(NCC2CCCO2)cnn1C12CC3CC(CC(C3)C1)C2 (stereo unspecified)	-3	3	15*	-3	0	33*	0
N#C/C(=C\c1ccc(O)cc1)C(=O)NCc1ccccc1	-5	-2	-6	-2	4	x	x
CC1CN(C(=O)Nc2cccc(C(F)(F)F)c2)CC(C)O1 (stereo unspecified)	6	-2	x	1	1	3	0
COc1ccc(-c2c3c(cc4ncn(Cc5ccccc5)c24)COC3=O)cc1	-37	3	27*	-2	2	52*	0
COc1cc(OC)c2cc[nH]c2c1	-6	0	18*	-2	1	5	0
COCC(COS(N)(=O)=O)Cc1ccccc1 (stereo unspecified)	-18	4	x	0	0	-3	0
SMILES	NR2E3 ag-1	NR2E3 ag-2	GalR3 antag	PG9 binder	NR1D1 modulator	GalR3 antag conf	CNG parental
COc1ccc(C2CC(c3ccccc3O)=NN2C(=O)c2ccccc2)cc1OC (stereo unspecified)	0	-2	-11	-1	-2	x	x
O=c1cc(CSc2nnc(-c3cccs3)n2Cc2ccccc2)nc2sc3ccccc3n12	33	2	74*	0	-34	108*	0
C/C(=N\OCc1nc2ccccc2c(=O)n1/N=C/c1cc(C)cc([N+](=O)[O-])c1O)c1ccccc1	-7	-3	67*	-3	2	70*	-1
CC1CC(C)CN(C(=O)CSCC(=O)O)C1 (stereo unspecified)	4	4	13*	1	5	-2	0
Cn1cccc1C(=O)N1CCN(S(=O)(=O)c2ccccc2F)CC1	x	x	x	x	1	x	x
COC(=O)C1CN(Cc2cn(Cc3ccccc3)nn2)CCS(=O)(=O)N1Cc1ccc(F)cc1 (stereo unspecified)	x	x	x	x	-2	x	x
COc1ccc(-c2c(-c3ccccc3OC)oc3ccccc23)cc1F	-16	0	x	3	-2	2	-1
CCN(CC)C(=O)CC[C@@H]1CC[C@]2(CCCN(S(C)(=O)=O)C2)O1	x	x	x	x	3	x	x
COc1cc2c(cc1OC)C(c1ccc3c(c1)OCO3)C1=C(CC(C)(C)CC1=O)N2 (stereo unspecified)	0	3	13*	1	2	29*	1
O=C(Nc1nc(-c2ccc3c(c2)OCCO3)cs1)c1ccc(S(=O)(=O)N2CCCCC2)cc1	-3	4	20*	0	-2	15*	-1
CC(C)=C1Cc2ccccc2C1=O	-2	-2	13*	-2	-3	0	0
CN1CC(=O)N(CC(=O)Nc2ccc3c(c2)CCC3)C1=O	-2	1	24*	1	-3	4	0
COc1ccc([C@@H]2CC=C(C(=O)O)[C@H](c3ccc(Br)cc3)N2S(=O)(=O)c2ccccc2C)cc1	27	x	-3	-1	-2	x	x
Cn1c(=O)c(=O)n(C)c2cc(S(=O)(=O)N3CCN(CCO)CC3)ccc21	x	x	x	x	-7	x	x
CC(C)(C)CN1CCN(Cc2nc(-c3ccc(F)cc3)cs2)CC1CCO (stereo unspecified)	3	-2	101*	-1	6	109*	0
